The source made the active and inactive calls. The rule behind the calls is not given here.
How the values were obtained:
[1] = target: T1, Protein cereblon/Aurora kinase A (Homo sapiens) (UniProt O14965+Q96SW2); assay: PROTAC activity at AURKA/CRBN in human NGP cells assessed as AURKA degradation at 10 to 1000 nM measured for 24 hrs by Western blot analysis relative to control; type: cell-based; settings: dose 10-1000 nM
In short: (§1)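 NGP cells were seeded at about 2×10^6 per flask, adhered for 48 h, and were then treated for 24 h with DMSO matched. Lysis was in RIPA with protease/phosphatase inhibitors. AURKA was quantified by capillary Simple Western with peak areas normalised to vinculin. Fold change is relative to DMSO (mean ± SD, n = 3).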

[2] = Antiproliferative activity against human NGP cells assessed as reduction in cell viability incubated for 48 hrs; type: functional, cell-based
In short: (§2)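 Cells were grown in RPMI 1640 with 10% FCS and 2 mM L-glutamine. Seeding was 4500 cells/well for NGP, IMR-32 and N206, and 2100 cells/well for SK-N-AS, with adherence overnight. Compound was dispensed over a concentration range in triplicate. Confluence was imaged live for 48 h and normalised to the DMSO control. Absolute IC50 came from a four-parameter variable-slope fit (n = 4).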

[3] = species: Homo sapiens; assay: Growth inhibition of patient derived NB067 Neuroblastoma organoid assessed as reduction in viability incubated for […] by CellTiter Glo 3D assay relative to control; type: functional
[4] = Growth inhibition of patient derived 000GKX Neuroblastoma organoid assessed as reduction in viability […] by CellTiter Glo 3D assay; type: functional, tissue-based, Homo sapiens; settings: Homo sapiens, Neuroblastoma organoid; read-out: IC50
In short: (§3)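 Patient-derived organoids were dissociated to single cells with Accutase and seeded in NB organoid medium at 5000 (000GKX), 20000 (NB059), 5000 (NB067) or 3000 (NB139) cells/well. Compound was added after 24 h over a concentration range in triplicate, with DMSO matched. Incubation was 120 h at 37 °C and 5% CO2. Viability was read by CellTiter-Glo 3D, and absolute IC50 derived (n = 1).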

[5] = species: Homo sapiens; assay: Growth inhibition of patient derived 000GKX Neuroblastoma organoid assessed as reduction in viability incubated for […] by CellTiter Glo 3D assay relative to control; type: functional
[6] = tested on: SK-N-AS; assay: Antiproliferative activity against human SK-N-AS cells assessed as reduction in cell viability incubated for 48 hrs relative to control; type: functional
In short: (§4)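 Cells grown in RPMI 1640 with 10% fetal calf serum, 2 mM L-glutamine and penicillin/streptomycin at 37 °C, 5% CO2. Seeded at 4500 (IMR-32) or 2100 (SK-N-AS) cells/well in 384-well plates and left to adhere overnight. Concentration range dispensed in triplicate. Confluence tracked by IncuCyte live-cell imaging, and 48h values normalized to DMSO. Absolute IC50 taken from a four-parameter variable-slope fit (n = 4).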

[7] = tested on: SK-N-AS; assay: Antiproliferative activity against human SK-N-AS cells assessed as reduction in cell viability incubated for 48 hrs; type: functional, cell-based; settings: sk-n-as; in short: as §2
[8] = Growth inhibition of patient derived NB059 Neuroblastoma organoid assessed as reduction in viability incubated for 48 hrs by CellTiter Glo 3D assay; type: functional, tissue-based, Homo sapiens; settings: in the assay text read “120 hrs” for “48 hrs”; in short: as §3
[9] = species: Homo sapiens; assay: Growth inhibition of patient derived NB139 Neuroblastoma organoid assessed as reduction in viability incubated for […] by CellTiter Glo 3D assay relative to control; type: functional
[10] = species: Homo sapiens; assay: Growth inhibition of patient derived NB059 Neuroblastoma organoid assessed as reduction in viability incubated for […] by CellTiter Glo 3D assay relative to control; type: functional
[11] = Antiproliferative activity against human N206 cells assessed as reduction in cell viability incubated for 48 hrs; type: functional, cell-based; in short: as §2
[12] = target: T1, Protein cereblon/Aurora kinase A (Homo sapiens); assay: PROTAC activity at AURKA/CRBN in human NGP cells assessed as AURKA degradation at 10 to 1000 nM measured for 24 hrs by immunoblotting analysis; type: cell-based; settings: dose 10-1000 nM; in short: as §1
[13] = tested on: NGP; assay: Antiproliferative activity against human NGP cells assessed as reduction in cell viability incubated for 48 hrs relative to control; type: functional
[14] = target: T2, N-myc proto-oncogene protein (Homo sapiens) (UniProt P04198); assay: Induction of MYCN degradation in human NGP cells at 500 nM measured upto 72 hrs by Western blot analysis; type: cell-based
T2 sequence (whole entry): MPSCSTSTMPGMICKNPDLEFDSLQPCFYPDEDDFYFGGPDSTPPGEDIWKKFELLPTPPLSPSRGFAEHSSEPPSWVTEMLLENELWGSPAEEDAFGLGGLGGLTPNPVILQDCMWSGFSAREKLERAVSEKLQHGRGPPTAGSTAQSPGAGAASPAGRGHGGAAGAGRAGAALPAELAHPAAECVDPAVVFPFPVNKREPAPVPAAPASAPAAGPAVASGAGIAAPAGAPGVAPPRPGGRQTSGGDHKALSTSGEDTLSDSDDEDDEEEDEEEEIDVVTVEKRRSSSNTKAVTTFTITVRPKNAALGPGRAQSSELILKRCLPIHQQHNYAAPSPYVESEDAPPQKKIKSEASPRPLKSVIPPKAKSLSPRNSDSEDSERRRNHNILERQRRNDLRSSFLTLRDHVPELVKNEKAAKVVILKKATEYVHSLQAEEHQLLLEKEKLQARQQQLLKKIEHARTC
In short: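 NGP cells were treated with 500 nM compound and harvested at 0, 1, 3, 6, 24, 48 and 72 h. RIPA lysates (35 µg) were run on 10% SDS-PAGE and blotted to nitrocellulose. AURKA and MYCN were probed with vinculin as loading control and quantified by densitometry. Values are percent remaining relative to the DMSO control at each timepoint (n = 3).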

[15] = Growth inhibition of patient derived NB139 Neuroblastoma organoid assessed as reduction in viability […] by CellTiter Glo 3D assay; type: functional, tissue-based; settings: Homo sapiens; in short: as §3
[16] = tested on: IMR-32; assay: Antiproliferative activity against human IMR-32 cells assessed as reduction in cell viability incubated for 48 hrs; type: functional, cell-based; settings: IMR-32, 48 h; in short: as §2
[17] = tested on: IMR-32; assay: Antiproliferative activity against human IMR-32 cells assessed as reduction in cell viability incubated for 48 hrs relative to control; type: functional; in short: as §4
[18] = Growth inhibition of patient derived NB067 Neuroblastoma organoid assessed as reduction in viability […] by CellTiter Glo 3D assay; type: functional, tissue-based; settings: Homo sapiens; in short: as §3
[19] = tested on: N206; assay: Antiproliferative activity against human N206 cells assessed as reduction in cell viability incubated for 48 hrs relative to control; type: functional
[20] = target: T1, Protein cereblon/Aurora kinase A (Homo sapiens); assay: PROTAC activity at AURKA/CRBN in human NGP cells assessed as reduction in AURKA level at 100 nM measured for 24 hrs by Western blot analysis relative to control; type: cell-based; design: scale not given: the % may be the effect or the level left; in short: as §1
[21] = target: T1, Protein cereblon/Aurora kinase A (Homo sapiens); assay: PROTAC activity at AURKA/CRBN in human NGP cells assessed as AURKA degradation at 1000 nM measured for 24 hrs by Western blot analysis relative to control; type: cell-based; in short: as §1
[22] = target: T1, Protein cereblon/Aurora kinase A (Homo sapiens); assay: PROTAC activity at AURKA/CRBN in human NGP cells assessed as reduction in AURKA level at 10 nM measured for 24 hrs by Western blot analysis relative to control; type: cell-based; design: scale not given: the % may be the effect or the level left; in short: as §1
[23] = target: T1, Protein cereblon/Aurora kinase A (Homo sapiens); assay: PROTAC activity at AURKA/CRBN in human NGP cells assessed as AURKA degradation at 0.1 to 1000 nM measured for 24 hrs by Western blot analysis relative to control; type: cell-based; settings: dose 0.1-1000 nM; in short: as §1
[24] = target: T1, Protein cereblon/Aurora kinase A (Homo sapiens); assay: PROTAC activity at AURKA/CRBN in human NGP cells assessed as AURKA degradation measured for 24 hrs by Western blot analysis; type: cell-based; settings: dose 10-1000 nM
[25] = target: T3, Aurora kinase A (Homo sapiens) (UniProt O14965); assay: Induction of AURKA degradation (unknown origin) measured for 6 hrs relative to control
T3 sequence (whole entry): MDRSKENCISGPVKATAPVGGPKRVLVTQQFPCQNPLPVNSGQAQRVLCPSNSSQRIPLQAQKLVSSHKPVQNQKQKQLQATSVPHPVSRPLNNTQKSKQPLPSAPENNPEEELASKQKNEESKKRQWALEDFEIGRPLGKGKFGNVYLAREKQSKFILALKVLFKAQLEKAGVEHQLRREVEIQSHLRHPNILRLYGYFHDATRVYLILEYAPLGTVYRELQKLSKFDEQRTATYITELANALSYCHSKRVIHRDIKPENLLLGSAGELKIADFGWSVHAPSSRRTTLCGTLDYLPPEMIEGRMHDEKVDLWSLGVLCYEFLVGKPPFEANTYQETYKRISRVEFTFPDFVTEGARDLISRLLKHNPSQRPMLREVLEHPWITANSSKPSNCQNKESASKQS

[26] = target: T4, Aurora kinase A (Homo sapiens, UniProt O14965); assay: Induction of AURKA degradation (unknown origin) measured for 6 hrs
T4 sequence (O14965 whole entry): T3 sequence (whole entry)

[27] = target: T1, Protein cereblon/Aurora kinase A (Homo sapiens); assay: PROTAC activity at AURKA/CRBN in human NGP cells assessed as downregulation of AURKA level at 10 to 1000 nM measured for 24 hrs by Western blot analysis; type: cell-based; settings: dose 10-1000 nM; in short: as §1
[28] = target: T1, Protein cereblon/Aurora kinase A (Homo sapiens); assay: PROTAC activity at AURKA/CRBN in human NGP cells assessed as AURKA degradation at 10 nM measured for 24 hrs by Western blot analysis relative to control; type: cell-based; in short: as §1

T1 sequence (Q96SW2 whole entry, looked up, one chain of several): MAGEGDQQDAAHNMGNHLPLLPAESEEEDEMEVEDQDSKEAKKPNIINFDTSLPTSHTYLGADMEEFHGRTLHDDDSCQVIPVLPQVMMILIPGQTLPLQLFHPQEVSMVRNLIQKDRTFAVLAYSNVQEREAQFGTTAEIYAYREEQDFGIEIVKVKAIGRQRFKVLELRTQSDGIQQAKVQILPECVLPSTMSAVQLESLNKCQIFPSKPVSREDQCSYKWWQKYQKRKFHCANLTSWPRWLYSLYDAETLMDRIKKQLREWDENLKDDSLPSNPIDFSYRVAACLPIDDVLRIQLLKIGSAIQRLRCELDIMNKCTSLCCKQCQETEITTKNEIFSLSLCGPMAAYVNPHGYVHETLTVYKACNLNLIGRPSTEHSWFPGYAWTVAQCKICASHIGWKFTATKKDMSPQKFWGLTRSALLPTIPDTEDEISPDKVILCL

With `O=C1CCC(N2C(=O)c3ccc(OCCOCCOCCNC(=O)[C@]4(Cc5cccc(Nc6nccs6)n5)CC[C@@H](Oc5cccc(Cl)c5F)CC4)cc3C2=O)C(=O)N1` (stereo partly drawn) the Emax [1] was 85% and the IC50 [2] was 69.9 nM.

`O=C(O)[C@]1(Cc2cccc(Nc3nccs3)n2)CC[C@@H](Oc2cccc(Cl)c2F)CC1` [MK-5108] gave an Emax [3] of 14.2%, an IC50 [4] of 483 nM and an Emax [5] of 59.5%. The Emax [6] was 58.5%, the IC50 [7] was “Not Active” and the IC50 [8] was “Not Active”. The Emax [9] was 44.1%, the Emax [10] was 75.9% and the IC50 [11] was “Not Active”. For the same compound, the Activity [12] was “inactive”, the Emax [13] was 32.9% and the Activity [14] was “Active”. The IC50 [15] was 900 nM, the IC50 [16] was 199 nM and the IC50 [2] was 362 nM. The Emax [17] was 20.4%, the IC50 [18] was 75.3 nM and the Emax [19] was 53.2%.

With `O=C1CCC(N2C(=O)c3ccc(OCCOCCNC(=O)[C@]4(Cc5cccc(Nc6nccs6)n5)CC[C@@H](Oc5cccc(Cl)c5F)CC4)cc3C2=O)C(=O)N1` (stereo partly drawn) the Activity [20] was 17%, the Activity [21] was “Active” and the IC50 [2] was 63.3 nM. It also gave an Activity [22] of 45%.

With `COc1cc(Nc2ncc3c(n2)-c2ccc(Cl)cc2C(c2c(F)cccc2OC)=NC3)ccc1C(=O)NCCOCCOCCNC(=O)COc1cccc2c1C(=O)N(C1CCC(=O)NC1=O)C2=O` (stereo not drawn) the IC50 [2] was 877 nM and the Emax [23] was 73%.

With `O=C1CCC(N2C(=O)c3cccc(OCCOCCNC(=O)[C@]4(Cc5cccc(Nc6nccs6)n5)CC[C@@H](Oc5cccc(Cl)c5F)CC4)c3C2=O)C(=O)N1` (stereo partly drawn) the Activity [1] was “inactive”, the IC50 [2] was 1310 nM and the Activity [24] was “inactive”.

In the case of `O=C1CCC(N2C(=O)c3cccc(OCCOCCOCCOCCOCCNC(=O)[C@]4(Cc5cccc(Nc6nccs6)n5)CC[C@@H](Oc5cccc(Cl)c5F)CC4)c3C2=O)C(=O)N1` (stereo partly drawn), the Emax [1] is reported as 85%, the IC50 [2] is reported as 50.9 nM and the Activity [24] is reported as “Active”.

For `O=C1CCC(N2C(=O)c3cccc(OCCOCCOCCNC(=O)[C@]4(Cc5cccc(Nc6nccs6)n5)CC[C@@H](Oc5cccc(Cl)c5F)CC4)c3C2=O)C(=O)N1` (stereo partly drawn), the Emax [1] was 85%, the IC50 [2] was 80.8 nM and the Activity [24] was “Active”.

`O=C(COc1cccc2c1C(=O)N(C1CCC(=O)NC1=O)C2=O)NCCOCCOCCOCCNC(=O)[C@]1(Cc2cccc(Nc3nccs3)n2)CC[C@@H](Oc2cccc(Cl)c2F)CC1` (stereo partly drawn) showed an Emax [25] of 82%, an IC50 [2] of 102 nM and a DC50 [26] of 3 nM.

For `CN1C(=O)CCC(N2C(=O)c3cccc(OCCOCCOCCOCCNC(=O)[C@]4(Cc5cccc(Nc6nccs6)n5)CC[C@@H](Oc5cccc(Cl)c5F)CC4)c3C2=O)C1=O` (stereo partly drawn), the Activity [27] was “inactive” and the IC50 [2] was 1100 nM.

With `O=C1CCC(N2C(=O)c3ccc(OCCOCCOCCOCCOCCNC(=O)[C@]4(Cc5cccc(Nc6nccs6)n5)CC[C@@H](Oc5cccc(Cl)c5F)CC4)cc3C2=O)C(=O)N1` (stereo partly drawn) the Emax [1] was 85%, the Emax [28] was 85% and the IC50 [2] was 34 nM.

For `O=C1CCC(N2C(=O)c3ccc(OCCOCCOCCOCCNC(=O)[C@]4(Cc5cccc(Nc6nccs6)n5)CC[C@@H](Oc5cccc(Cl)c5F)CC4)cc3C2=O)C(=O)N1` (stereo partly drawn), the Emax [1] was 85%, the Emax [28] was 85% and the IC50 [2] was 40.1 nM.

With `O=C(COc1cccc2c1C(=O)N(C1CCC(=O)NC1=O)C2=O)NCCOCCOCCNC(=O)[C@]1(Cc2cccc(Nc3nccs3)n2)CC[C@@H](Oc2cccc(Cl)c2F)CC1` (stereo partly drawn) the IC50 [2] was 83.3 nM and the Activity [24] was “Active”.

Reference: ChEMBL document CHEMBL5331087, “Targeted AURKA degradation: Towards new therapeutic agents for neuroblastoma” (Eur J Med Chem, 2023)
